# NR2E3 ag-1: activates human NR2E3 receptor; Q9Y5X4; CHO-S Gal4-NCOR/VP16-NR2E3 two-hybrid, luciferase; inhibition of corepressor binding, % at 3.98 µM; 360,000 tested, 0.35% active; AID 602229;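 active means inhibition above the mean of all tested compounds plus 3 SD, cut at about 70% in these data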;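 further: higher means lower luciferase signal from less NR2E3 corepressor binding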
# Target sequence (Q9Y5X4 whole entry, looked up, the tested form may be a part): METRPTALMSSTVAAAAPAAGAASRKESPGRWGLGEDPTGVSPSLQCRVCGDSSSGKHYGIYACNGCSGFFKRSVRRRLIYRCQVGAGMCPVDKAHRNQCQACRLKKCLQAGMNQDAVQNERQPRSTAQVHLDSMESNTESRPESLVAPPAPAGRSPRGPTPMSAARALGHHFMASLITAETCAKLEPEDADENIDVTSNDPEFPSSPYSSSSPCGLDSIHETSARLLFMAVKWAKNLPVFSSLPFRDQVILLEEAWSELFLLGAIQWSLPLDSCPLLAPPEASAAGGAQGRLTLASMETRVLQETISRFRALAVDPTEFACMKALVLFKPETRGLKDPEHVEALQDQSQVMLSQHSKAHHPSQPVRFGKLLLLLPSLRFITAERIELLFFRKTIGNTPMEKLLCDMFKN
# Furin inh: blocks human furin protease activity; P09958; purified furin, fluorogenic substrate cleavage; inhibition, % at 20 µM or 30 µM; 220,000 tested, 0.061% active; in the data active means inhibition above about 25%
# EP2 mod: modulators of human EP2 prostaglandin E2 receptor; P43116; EP2-expressing cells, cAMP HTRF FRET, PGE2 co-stimulation; AID 940; induction, % at 25 µM; 260,000 tested, 0.83% active;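 active means compounds whose cAMP rise, as percent of the full-agonist control response, exceeds 60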;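 further: rat C6 glioma line stably carrying human EP2 under a CMV promoter; the protocol text gives 20 µM as final concentration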
# Target sequence (P43116 whole entry, looked up): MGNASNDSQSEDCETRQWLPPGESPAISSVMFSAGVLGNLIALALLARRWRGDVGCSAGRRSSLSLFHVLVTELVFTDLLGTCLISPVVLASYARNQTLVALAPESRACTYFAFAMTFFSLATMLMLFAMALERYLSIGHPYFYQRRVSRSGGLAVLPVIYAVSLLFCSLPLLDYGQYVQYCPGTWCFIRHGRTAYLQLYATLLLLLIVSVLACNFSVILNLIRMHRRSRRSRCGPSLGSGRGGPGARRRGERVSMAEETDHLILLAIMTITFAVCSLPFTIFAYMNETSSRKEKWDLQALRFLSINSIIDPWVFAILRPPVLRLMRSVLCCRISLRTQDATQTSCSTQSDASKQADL
# JMJD2C inh: blocks human GASC-1 demethylase activity. Q9H3R0. GST-JMJD2C(1-420) H3K9me3 demethylation, DELFIA europium. inhibition, % at 2.35 µM. 330,000 tested, 0.069% active. AID 2099;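 active means more than half of a compound's replicate wells show inhibition beyond 50%, single wells judged on their own value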;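 further: signal counts dimethyl H3K9 product captured on neutravidin plate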
# EP2 antag: blocks the human prostaglandin E2 receptor EP2. P43116. C6 glioma cells expressing human EP2, cAMP TR-FRET; cells stimulated with saturating PGE2. inhibition, % at 25 µM. 260,000 tested, 0.52% active;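 active means percent inhibition above 40 after rounding to a whole number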;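 further: rat C6 glioma host cells with rolipram phosphodiesterase inhibitor present; the protocol text gives 20 µM as final concentration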
# NR2E3 ag-2: NR2E3 (human) agonism. Q9Y5X4. GST-NR2E3/biotin-RetCOR TR-FRET, 1536-well. inhibition of corepressor binding, % at 4.78 µM. 320,000 tested, 0.12% active;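 active means percent inhibition above the cutoff of mean plus 3 SD of all tested compounds, set per screening campaign, cut at about 20% in these data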
#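 System: GST-NR2E3 and biotin-RetCOR proteins; probe or stimulus: 7 nM biotin-RetCOR; doses: compound at 4.8 µM, single dose; schedule: Compound–protein incubation for 5 h at 4 °C; detection: time-resolved FRET; read-out: percent inhibition; controls: biotin wells as high control, 0.6% DMSO wells as low control; format: 1536-well plates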
# NR2E3 ag confirm: NR2E3 agonism confirmed in two-hybrid assay. 2,300 tested, 51% active. AID 624378. CHO-S mammalian two-hybrid NR2E3-NCOR, luciferase luminescence. shares compounds with NR2E3 ag-1. inhibition, % at 3.98 µM;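 active means average inhibition above a cutoff equal to the mean inhibition of all tested compounds plus one SD, cut at about 70% in these data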
# VP16 counter: counter-screen for NR2E3 agonists: GAL4-VP16 reporter inhibitors; shares compounds with NR2E3 ag-1; CHO-S GAL4-VP16 luciferase reporter, luminescence; inhibition, % at 3.98 µM; 2,300 tested, 29% active; AID 624379;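 active means mean inhibition above a cutoff equal to the average over all tested compounds plus one standard deviation, cut at about 70% in these data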;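 further: luciferase from a UAS reporter driven by GAL4-VP16 transactivation; higher means less reporter light so more repression of VP16 activity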
# A number is an active result; i = inactive; ? = inconclusive; nt = not tested or not shown. An excerpt weighted towards active compounds, which were near 1.3% of everything screened.
SMILES,NR2E3 ag-1,Furin inh,EP2 mod,JMJD2C inh,EP2 antag,NR2E3 ag-2,NR2E3 ag confirm,VP16 counter
CC12CCC(=O)C=C1CCC1C2C(=O)CC2(C)C1CCC2(O)C(=O)CO (stereo unspecified),i,nt,nt,i,nt,i,nt,nt
COc1ccc(C(=O)N2CCN(C)CC2)cc1,nt,nt,i,nt,i,nt,nt,nt
COc1ccc(CNC(=O)c2cccc3c(-c4cccc(C(N)=O)c4)coc23)cc1OC,i,nt,nt,nt,nt,nt,i,i
CC(=O)C1=C(c2ccc(Br)cc2)C(=O)c2ccccc2C1=O,103,i,i,i,i,i,99,92
COc1ccc2nc(N3C(=O)CNC3=S)sc2c1,i,i,i,i,i,i,nt,nt
O=S(=O)(Nc1c(S(=O)(=O)c2ccccc2)c2nc3ccccc3nc2n1C1CCCCC1)c1ccccc1,i,i,i,i,i,i,nt,nt
CCC1(CC)Cc2ccccc2-c2[nH]c(=S)[nH]c(=O)c21,i,nt,nt,i,nt,i,nt,nt
CC1Sc2ccc(S(=O)(=O)NCCc3ccc(Cl)cc3)cc2NC1=O (stereo unspecified),i,nt,nt,i,nt,i,nt,nt
CCN1/C(=C/c2sc(-c3ccccc3C)c[n+]2C)Sc2ccccc21,90,i,i,i,i,nt,99,85
O=C(Nc1nccs1)c1c(O)c2c([nH]c1=O)CCCC2,i,i,i,i,i,i,nt,nt
Cc1nc(NC(=O)COc2ccccc2)sc1C(=O)Nc1ccc2c(c1)OCCO2,nt,nt,i,nt,i,nt,nt,nt
S=c1[nH]cnc2scc(-c3ccc(Br)cc3)c12,81,i,i,i,i,i,i,i
Cc1c(C(=O)Nc2ccc(OC(F)(F)F)cc2)sc2nc3n(c(=O)c12)CCC3,77,i,i,i,i,i,88,i
CN1CCN(C(=O)/C(=C/c2ccccc2)c2ccccc2)CC1,i,i,i,i,i,i,nt,nt
O=C(O)c1cc2n(n1)C(C(F)(F)F)CC(c1ccccc1)N2 (stereo unspecified),i,i,i,i,i,i,nt,nt
COc1ccc(OCCCC(=O)Nc2cccc(SC)c2)cc1,i,i,i,i,i,i,nt,nt
COc1ccc(-c2nnc(SCC(=O)c3ccccc3)o2)cc1OC,nt,nt,i,nt,i,nt,nt,nt
CCOC(=O)N1CCN(C(=O)c2cc(COc3ccc4ncccc4c3)on2)CC1,i,i,i,i,i,i,83,76
C=CCc1c(C)[nH]c2ccc(OC)cc2c1=S,nt,nt,i,nt,i,nt,nt,nt
Cn1c2ccccc2c2nnc(SCC(=O)Nc3ccccc3F)nc21,i,nt,nt,i,nt,i,nt,nt
Cc1ccc(-c2csc(N3C(=N)SCC3=O)n2)cc1,nt,i,i,i,i,i,nt,nt
O=c1[nH]c2cc3c(cc2cc1CN(CCO)C(=S)NCCc1ccccc1)OCO3,nt,nt,i,nt,i,nt,nt,nt
COc1ccc(NS(=O)(=O)c2ccc(N3CCOCC3)c(N)c2)cc1,85,nt,nt,i,nt,i,90,78
CCCCCCCCCCOC(=O)Cn1c(COc2ccccc2OC)[n+](C)c2ccccc21,i,nt,nt,i,nt,i,95,i
Nc1cc(S(=O)(=O)Nc2cc(Cl)ccc2Cl)ccc1N1CCOCC1,i,i,i,i,i,i,i,i
SMILES,NR2E3 ag-1,Furin inh,EP2 mod,JMJD2C inh,EP2 antag,NR2E3 ag-2,NR2E3 ag confirm,VP16 counter
Cc1cc(C)nc(SCCn2c(N3CCCCC3)nc3c2c(=O)[nH]c(=O)n3C)n1,nt,nt,i,nt,i,nt,nt,nt
COc1ccc(OC)c(C(=O)CSc2nnc(-c3cccs3)n2C)c1,i,i,i,i,i,i,nt,nt
O=C(NCCN1CCC(O)(c2cccc(F)c2)CC1)c1c(F)cccc1F,nt,nt,i,nt,i,nt,nt,nt
CC(C)Nc1ncnc2c1ncn2[C@H]1CN(Cc2ccc(-c3ccccc3)cc2)C[C@@H](CO)O1,73,nt,nt,nt,nt,nt,i,i
COc1ccc(S(=O)(=O)/N=C2\C=C(Nc3ccc(O)cc3)C(=O)c3ccccc32)cc1,114,nt,nt,i,nt,i,99,100
COc1ccc(C2C(C(C)=O)=C(O)C(=O)N2CCNCCO)cc1 (stereo unspecified),nt,nt,i,nt,i,nt,nt,nt
C=C[C@]1(C)C=C2C(=O)[C@@]3(O)OC(=O)[C@@]4(CCCC(C)(C)[C@H]34)[C@@]2(O)CC1,92,nt,nt,nt,nt,nt,91,i
CCCn1c(C)nc2c(c1=O)c1nc3ccccc3nc1n2CCc1ccccc1,nt,i,nt,nt,nt,nt,nt,nt
COc1ccc(C(O)CN2CCC(O)(c3ccc(C(F)(F)F)cc3)CC2)cc1 (stereo unspecified),nt,nt,i,nt,i,nt,nt,nt
O=C(NC1CCCCC1)NC1CC2CCCC(C1)N2Cc1ccccc1 (stereo unspecified),nt,nt,i,nt,i,nt,nt,nt
Cc1cccc(-n2ncc3c2CCCC3NC(=O)C2(C(N)=O)CC2)c1C (stereo unspecified),78,nt,nt,i,nt,i,77,i
COc1ccc(C(CNc2ncnc3sccc23)N(C)C)cc1OC (stereo unspecified),i,nt,nt,i,nt,i,nt,nt
O=C(c1cc(COc2ccc3ncccc3c2)on1)N1CCC[C@H]1CO,81,nt,nt,i,nt,i,i,i
C=CCNc1ncnc2scc(-c3ccccc3)c12,nt,nt,i,nt,i,nt,nt,nt
COc1ccc(NC(=O)c2cccs2)cc1,i,i,i,i,i,i,nt,nt
O=S(=O)(NCCN1CCCC1)c1ccc(S(=O)(=O)N2CCCC2)cc1,nt,nt,i,nt,i,nt,nt,nt
CC(C)CNc1ncnc2c1ncn2[C@H]1CN(Cc2ccc(-c3ccccc3)cc2)C[C@@H](CO)O1,i,nt,nt,nt,nt,nt,89,i
O=C(O)Cc1ccc(N=Nc2c(O)c(C(=O)O)cc3ccccc23)cc1,i,i,i,i,i,i,nt,nt
CC(C)NC(=O)CC1SC(N)=NC1=O (stereo unspecified),nt,nt,i,nt,i,nt,nt,nt
COc1ccc(CCNC(=O)Cn2nc(C)c3c(C)n(-c4ccccc4)nc3c2=O)c(OC)c1,i,nt,nt,i,nt,i,nt,nt
O=c1[nH]c2ccc(S(=O)(=O)N3CCN(c4ccccc4F)CC3)cc2s1,i,i,i,i,i,i,i,i
Cn1c(SCC(=O)n2c3c(c4ccccc42)CCCC3)nnc1-c1ccccc1,i,i,i,i,i,i,nt,nt
Cc1nn(Cc2ccc(Cl)c(Cl)c2)c(C)c1NC(=O)c1cc(-c2ccco2)on1,i,i,i,?,i,i,79,i
COc1ccc(CNS(=O)(=O)c2ccc3c(c2)CCN3C(=O)C2CC2)cc1,i,i,i,i,i,i,i,i
O=C1OC2(c3ccccc31)c1ccccc1-c1ccccc12,i,nt,nt,nt,nt,nt,nt,nt
O=C(NCc1cccnc1)c1ccc(-c2ccc(F)c(F)c2)c2ccoc12,76,nt,nt,nt,nt,nt,96,76
CCCCc1nc(Cl)c(CN2CCc3nc(C)[nH]c(=O)c3C2)[nH]1,nt,nt,i,nt,i,nt,nt,nt
CC(OCC(O)CN1CCN(S(=O)(=O)c2ccc(Cl)cc2)CC1)c1ccc(Cl)cc1 (stereo unspecified),i,nt,nt,nt,nt,nt,i,i
